Laboratory results: ChEMBL document CHEMBL1126099, “Synthesis and biological characterization of alpha-(4-fluorophenyl)-4-(5-fluoro-2-pyrimidinyl)-1-piperazinebutanol and analogues as potential atypical antipsychotic agents” (J Med Chem, 1992)
pIC50, pKd: −log10 of the molar value. Calls of active or inactive are those of the source. The calls are words filed in the database; no cut-off is given here.

What was measured:
Rattus norvegicus [1] = assay: Effective in vivo peroral dose against induction of catalepsy in rats; type: functional
[2] = target: T1, Adrenergic receptor alpha-1 (Rattus norvegicus, UniProt P15823+P23944+P43140); assay: Inhibitory concentration against radioligand [3H]-WB- 4101 binding to rat cortical Alpha-1 adrenergic receptor; type: protein assay
T1 sequence (P15823 whole entry): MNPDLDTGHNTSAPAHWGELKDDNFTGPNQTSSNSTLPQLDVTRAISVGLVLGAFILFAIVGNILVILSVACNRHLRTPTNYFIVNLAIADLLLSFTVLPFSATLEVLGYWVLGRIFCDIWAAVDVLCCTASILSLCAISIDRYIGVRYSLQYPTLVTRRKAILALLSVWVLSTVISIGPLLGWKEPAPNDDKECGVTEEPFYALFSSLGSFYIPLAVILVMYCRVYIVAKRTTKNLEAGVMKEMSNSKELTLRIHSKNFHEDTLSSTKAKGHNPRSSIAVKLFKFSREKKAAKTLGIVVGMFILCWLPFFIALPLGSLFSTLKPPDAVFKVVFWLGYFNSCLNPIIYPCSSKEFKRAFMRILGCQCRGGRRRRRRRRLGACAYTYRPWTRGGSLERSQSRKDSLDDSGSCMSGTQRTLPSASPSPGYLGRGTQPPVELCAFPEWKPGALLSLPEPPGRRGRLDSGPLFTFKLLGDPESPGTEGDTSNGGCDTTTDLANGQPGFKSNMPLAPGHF
T1 sequence (P23944 whole entry): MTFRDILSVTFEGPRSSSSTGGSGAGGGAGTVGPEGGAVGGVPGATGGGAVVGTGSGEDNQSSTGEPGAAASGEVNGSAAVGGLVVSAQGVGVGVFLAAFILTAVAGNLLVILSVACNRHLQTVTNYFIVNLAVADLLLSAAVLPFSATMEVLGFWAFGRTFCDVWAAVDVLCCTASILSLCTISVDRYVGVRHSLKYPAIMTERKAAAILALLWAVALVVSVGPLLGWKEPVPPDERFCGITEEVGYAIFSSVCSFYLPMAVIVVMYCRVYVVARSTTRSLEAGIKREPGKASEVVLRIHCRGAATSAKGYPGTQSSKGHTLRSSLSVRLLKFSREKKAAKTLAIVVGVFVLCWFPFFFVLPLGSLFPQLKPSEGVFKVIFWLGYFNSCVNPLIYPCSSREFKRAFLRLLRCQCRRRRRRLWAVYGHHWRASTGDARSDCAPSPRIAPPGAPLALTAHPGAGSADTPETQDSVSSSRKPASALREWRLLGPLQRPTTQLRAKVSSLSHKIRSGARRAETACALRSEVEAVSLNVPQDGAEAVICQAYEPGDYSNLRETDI
T1 sequence (P43140 whole entry): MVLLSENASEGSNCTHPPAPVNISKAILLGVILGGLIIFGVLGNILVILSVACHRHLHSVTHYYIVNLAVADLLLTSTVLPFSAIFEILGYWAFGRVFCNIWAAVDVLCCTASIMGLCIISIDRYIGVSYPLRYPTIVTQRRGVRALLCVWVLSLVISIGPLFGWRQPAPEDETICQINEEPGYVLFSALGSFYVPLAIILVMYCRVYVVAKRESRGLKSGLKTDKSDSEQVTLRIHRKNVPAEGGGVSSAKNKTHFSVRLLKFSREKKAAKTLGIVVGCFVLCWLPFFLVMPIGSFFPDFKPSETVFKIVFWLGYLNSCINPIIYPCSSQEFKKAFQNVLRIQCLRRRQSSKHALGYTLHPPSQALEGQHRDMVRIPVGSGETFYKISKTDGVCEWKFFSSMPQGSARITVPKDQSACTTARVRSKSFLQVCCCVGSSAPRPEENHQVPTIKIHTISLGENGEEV
Method in brief: (§1)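 Competition binding against tritiated radioligand. Test drug was run at five concentrations in a single experiment, and IC50 (nM) was derived from displacement.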

D(2) dopamine receptor [3] = target: T2, D(2) dopamine receptor (Rattus norvegicus, UniProt P61169); assay: Inhibitory concentration against radioligand [3H]spiperone binding to rat striatal Dopamine receptor D2
Method in brief: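 [3H]Spiperone displacement at the D2 receptor. Each value comes from a single experiment in which displacement of the tritiated ligand was measured at five concentrations of test drug, and an IC50 in nM was derived from that.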

Rattus norvegicus [4] = species on record: Rattus norvegicus; assay: Inhibition of apomorphine-induced stereotypy in rats via peroral route; type: functional
Rattus norvegicus [5] = species on record: Rattus norvegicus; assay: Effective peroral dose for inhibition of conditioned avoidance response in rats; type: functional; conditions: po
[6] = target: T1, Adrenergic receptor alpha-1; assay: Inhibition of [3H]WB-4101 binding to rat cortical Alpha-1 adrenergic receptor in vitro; type: protein assay; method in brief: as §1
[7] = target: Sigma non-opioid intracellular receptor 1 (Rattus norvegicus, UniProt Q9R0C9); assay: Displacement of (+)-[3H]-3-PPP from rat cortical sigma site; method in brief: as §1
D(2) dopamine receptor [8] = target: T2, D(2) dopamine receptor; assay: In vitro inhibitory against radioligand [3H]spiperone binding to rat striatal Dopamine receptor D2; method in brief: as §1
Rattus norvegicus [9] = species on record: Rattus norvegicus; assay: Effective dose for ethanol potentiation in rats; type: functional
Rattus norvegicus [10] = species on record: Rattus norvegicus; assay: Effective dose for inhibition of spontaneous motor activity in rats; type: functional
Rattus norvegicus [11] = species on record: Rattus norvegicus; assay: Effective dose for motor incoordination in rats was determined by rotarod method; type: functional
Rattus norvegicus [12] = assay: Effective dose for reversal of trifluoperazine-induced catalepsy in rats; I=Inactive (ED50 mg/Kg); type: functional, organism-based
Mus musculus [13] = species on record: Mus musculus; assay: Effective dose for inhibition of physostigmine induced lethality in mouse; type: functional
Mus musculus [14] = species on record: Mus musculus; assay: Effective dose for inhibition of norepinephrine induced lethality in mouse; type: functional
Rattus norvegicus [15] = assay: Bmax (D2 receptor number) was determined after peroral administration of 30 mg/Kg in rats qd for 29 days; type: functional
Method in brief: (§2)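 Rats dosed orally once daily for 29 days with vehicle or test drug. Striatal D2 receptor number (Bmax, fmol/mg protein) and affinity (KD, pM) were then measured. Values are mean ± SEM for the number of preparations, with significance versus vehicle by Student's t-test (p < 0.05).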

Rattus norvegicus [16] = assay: Effect of chronic administration at a peroral dose of 30 mg/Kg qd for 29 days on D2 receptor binding in rat striata; type: functional, organism-based; method in brief: as §2
Rattus norvegicus [17] = assay: Effect of chronic administration at a peroral dose of 15 mg/Kg qd for 29 days on D2 receptor binding in rat striata; type: functional, organism-based; method in brief: as §2
Rattus norvegicus [18] = assay: Bmax (D2 receptor number) was determined after peroral administration of 15 mg/Kg in rats qd for 29 days; type: functional; method in brief: as §2
[19] = Rattus norvegicus, po, read-out: ED50

T2 sequence (P61169 whole entry): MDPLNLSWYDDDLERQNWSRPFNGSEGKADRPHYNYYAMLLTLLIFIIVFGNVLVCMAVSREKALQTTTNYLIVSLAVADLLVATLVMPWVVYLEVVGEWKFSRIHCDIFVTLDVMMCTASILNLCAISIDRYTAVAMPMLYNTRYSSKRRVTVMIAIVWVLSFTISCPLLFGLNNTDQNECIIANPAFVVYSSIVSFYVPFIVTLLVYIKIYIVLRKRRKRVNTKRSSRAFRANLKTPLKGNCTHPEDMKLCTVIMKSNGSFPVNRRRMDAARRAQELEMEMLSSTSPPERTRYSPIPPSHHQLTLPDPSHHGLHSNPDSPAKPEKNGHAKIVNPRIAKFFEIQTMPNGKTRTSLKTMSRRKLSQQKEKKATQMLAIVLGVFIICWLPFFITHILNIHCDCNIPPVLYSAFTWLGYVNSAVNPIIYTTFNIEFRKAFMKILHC
Chain of Sigma non-opioid intracellular receptor 1 (Q9R0C9 whole entry): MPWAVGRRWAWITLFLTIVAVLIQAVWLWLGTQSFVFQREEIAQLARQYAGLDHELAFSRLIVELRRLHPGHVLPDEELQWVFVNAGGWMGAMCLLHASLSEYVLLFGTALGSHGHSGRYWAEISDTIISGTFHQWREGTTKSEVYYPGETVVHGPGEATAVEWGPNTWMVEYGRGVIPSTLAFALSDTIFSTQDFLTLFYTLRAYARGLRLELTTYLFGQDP

| Compound | ED50 (Rattus norvegicus [1]; [19]) | ED50 (Rattus norvegicus [4]; [19]) | ED50 (Rattus norvegicus [5]) | IC50 [6] | pIC50 [7] | pIC50 (D(2) dopamine receptor [8]) | also measured |
| --- | --- | --- | --- | --- | --- | --- | --- |
| O[C@H](CCCN1CCN(c2ncc(F)cn2)CC1)c1ccc(F)cc1 | 11.4 mg/kg | 44 mg/kg | – | – | – | – | IC50 [2]: 610 nM; pIC50 (D(2) dopamine receptor [3]): < 6.00 |
| O/N=C(\CCCN1CCN(c2ncc(F)cn2)CC1)c1ccc(F)cc1 | – | – | > 100 mg/kg | 22 nM | 7.09 | – | – |
| O=C(CCCN1CCN(c2ncccn2)CC1)c1ccc(F)cc1 | > 100 mg/kg | 21.6 mg/kg | 25.3 mg/kg | 6 nM | 6.37 | 6.17 | – |
| O[C@@H](CCCN1CCN(c2ncc(F)cn2)CC1)c1ccc(F)cc1 [BMY-14802] | – | – | – | – | – | – | ED50 (Rattus norvegicus [1]): 38.1 mg/kg; IC50 [2]: 570 nM; ED50 (Rattus norvegicus [4]): 25.4 mg/kg |
| Fc1ccc(/C=C(\CCN2CCN(c3ncc(F)cn3)CC2)c2ccc(F)cc2)cc1 | – | – | > 100 mg/kg | 756 nM | < 6.00 | 5.06 | – |
| O=C(CCCN1CCN(c2ncc(F)cn2)CC1)c1ccc(F)cc1 | 144 mg/kg | 58.9 mg/kg | 36.3 mg/kg | 29 nM | 6.89 | – | – |
| CC(O)(CCCN1CCN(c2ncc(F)cn2)CC1)c1ccc(F)cc1 (stereo unspecified) | > 100 mg/kg | > 50 mg/kg | > 25 mg/kg | – | 6.96 | 5.67 | – |
| NC(CCCN1CCN(c2ncc(F)cn2)CC1)c1ccc(F)cc1 (stereo unspecified) | – | – | > 100 mg/kg | 446 nM | ~6.00 | < 6.00 | – |
| OC(CCCN1CCN(c2ncc(Br)cn2)CC1)c1ccc(F)cc1 (stereo unspecified) | 108 mg/kg | > 65 mg/kg | 50 mg/kg | 1500 nM | 7.59 | < 6.00 | – |
| CSc1ccc2c(c1)N(CCC1CCCCN1C)c1ccccc1S2 (stereo unspecified) [THIORIDAZINE] | – | 280 mg/kg | – | – | 6.12 | – | ED50 (Rattus norvegicus [9]): 56 mg/kg; ED50 (Rattus norvegicus [10]): 33 mg/kg; ED50 (Rattus norvegicus [11]): 20 mg/kg; Activity (Rattus norvegicus [12]): inactive; ED50 (Mus musculus [13]): 45 mg/kg; ED50 (Mus musculus [14]): 2.2 mg/kg |
| Oc1nc(N2CCN(CCCC(O)c3ccc(F)cc3)CC2)ncc1F (stereo unspecified) | – | > 100 mg/kg | > 100 mg/kg | > 1000 nM | < 6.00 | < 6.00 | – |
| CCC(O)(CCCN1CCN(c2ncccn2)CC1)c1ccc(F)cc1 (stereo unspecified) | – | > 100 mg/kg | > 100 mg/kg | 230 nM | – | 6.38 | – |
| OC(CCCN1CCN(c2ncc(F)cn2)CC1)c1ccc(F)cc1 (stereo in doubt; 16) [BMY-14802] | – | 33 mg/kg | – | 520 nM | – | – | ED50 (Rattus norvegicus [1]): >100 mg/kg; IC50 [2]: 460 nM; ED50 (Rattus norvegicus [9]): 20.1 mg/kg; ED50 (Rattus norvegicus [10]): 87.3 mg/kg; Bmax (Rattus norvegicus [15]): 212 fmol/mg protein; ED50 (Rattus norvegicus [11]): 43.5 mg/kg; pKd (Rattus norvegicus [16]): 10.00; pKd (Rattus norvegicus [17]): 9.92; ED50 (Mus musculus [13]): > 100 mg/kg; ED50 (Mus musculus [14]): > 100 mg/kg; Bmax (Rattus norvegicus [18]): 233 fmol/mg protein |
| OC(CCCN1CCN(c2ncccn2)CC1)c1ccc(F)cc1 (stereo unspecified) | > 100 mg/kg | 32.3 mg/kg | 25 mg/kg | 162 nM | 6.89 | 5.86 | – |
